Rows were chosen to be rich in hits. Some 3.3% of all compounds tested hit in one or more screens of this group.
PRMT1 FP inh – inhibitors of human PRMT1. Q99873. recombinant PRMT1, activity-based probe fluorescence polarization. inhibition, % at 2.79 µM. 1.3% of 370,000 active;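 active means inhibition above about 21% made by adding two undisclosed values, limit read from the data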
TCR-CD3 inh – human TCR-CD3 binding inhibition; TAMRA-labeled TCR probe fluorescence, biochemical; inhibition, % at 9.4 µM; 0.37% of 360,000 active; AID 651800; in the data active means inhibition above about 19%;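 further: recombinant mutant TCR 2C K166C tagged with TAMRA read by polarization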
mABHD4 FP – inhibitors of mouse ABHD4. inhibition, % at 8.92 µM. purified mABHD4, FP-Rh probe fluorescence polarization. 0.54% of 370,000 active. Q8VD66;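 active means inhibition exceeding the mean over every tested compound plus 3 SD, cut at about 30% in these data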
Target sequence (Q8VD66 whole entry, looked up): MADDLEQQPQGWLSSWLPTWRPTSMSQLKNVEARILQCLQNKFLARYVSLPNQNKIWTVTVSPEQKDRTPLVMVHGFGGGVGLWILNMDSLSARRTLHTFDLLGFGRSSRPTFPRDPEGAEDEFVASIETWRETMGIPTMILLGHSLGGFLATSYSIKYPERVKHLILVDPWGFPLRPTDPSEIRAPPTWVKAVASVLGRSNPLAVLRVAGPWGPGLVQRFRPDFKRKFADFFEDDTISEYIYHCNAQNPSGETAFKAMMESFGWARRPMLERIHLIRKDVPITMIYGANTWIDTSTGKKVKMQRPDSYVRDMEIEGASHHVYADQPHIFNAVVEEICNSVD
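Assay system: mABHD4 protein; medium: HEPES pH 7.0, NaCl, Pluronic buffer; dosing: 8.92 µM, single dose; schedule: 45 min + 60 min at 25 °C; signal: FP readout, ex 525 nm / em 598 nm; read-out: normalized percent inhibition of probe labeling; repeats: single replicate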
SIAE inh – blocks human sialic acid acetylesterase; Q9HAT2; SIAE FP-Rh probe binding, fluorescence polarization; inhibition, % at 9.66 µM; 0.69% of 370,000 active; AID 1053197;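 active means inhibition above a cutoff: mean of compounds within the control limits plus 3 SD of those, cut at about 17% in these data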
rCAG RNA binder – r(CAG) repeat RNA binding; TO-PRO-1 dye displacement fluorescence; AID 651821; 1.3% of 370,000 active; inhibition, % at 3 µM;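 active means inhibition above the plate cutoff, the mean of all test compounds on that plate plus 3 SD, cut at about 35% in these data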;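 further: higher means more dye released from RNA so lower well fluorescence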
PRMT1 confirm – confirmation of human PRMT1 inhibitors; shares compounds with PRMT1 FP inh; recombinant His-PRMT1, activity-based probe fluorescence polarization; inhibition, % at 2.79 µM; 42% of 3,300 active; AID 687036;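 active means mean inhibition across replicates above the hit cutoff derived for the earlier primary screen, cut at about 22% in these data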
Hits are given with their value; . = inactive; / = no result given.

SMILES	PRMT1 FP inh	TCR-CD3 inh	mABHD4 FP	SIAE inh	rCAG RNA binder	PRMT1 confirm
C(=N/n1c2ccccc2c2ccccc21)/c1ccco1	.	.	.	.	.	/
CCOC(=O)c1sc(NS(=O)(=O)c2ccccc2)nc1C	.	.	.	.	.	/
Cc1ccc(-n2nnc(-c3nccs3)n2)cc1	.	.	.	.	.	/
CCn1cc(C(=O)N2CCn3c(nc4ccccc43)C2)c(=O)c2ccc(C)nc21	31	.	.	.	.	.
CC1(C)CC(=O)C2=C(C1)Nc1ccccc1NC2	25	.	.	.	.	.
CCn1c(SCC(=O)Nc2ccc(C(N)=O)cc2)nc2sc(C)c(C)c2c1=O	.	/	.	.	.	/
Cc1ccc(C(=O)Nc2ccccc2C(=O)O)cc1NC(=O)COc1c(C)cccc1C	.	.	.	.	.	/
CCOCCn1c(=NC(=O)CSCC(=O)N2CCOCC2)sc2cc(OC)ccc21	.	.	.	.	.	/
COc1ccc(CCNC(=O)Nc2ccc3c(c2)[C@@]2(CC(=O)N(CC(C)C)C2c2ccccc2)C(=O)N3C)cc1OC (stereo partly specified)	.	/	.	.	.	/
CC(=O)C1(C(=O)NC2CCCC2)CC(c2ccccn2)=NO1 (stereo unspecified)	.	/	.	.	.	/
CCCC1CCC2(CCCN2CCOC(=S)Nc2cccc(Cl)c2)CC1 (stereo unspecified)	31.8	/	.	.	/	29.8
CCN(CC)C(=O)CSc1nnc([C@@H](NC(=O)OC(C)(C)C)C(C)C)o1	.	.	.	.	.	/
O=C(O)c1cccc2c1C(=O)c1ccc(N3CCCC3)cc1S2(=O)=O	27	.	.	.	.	30
COC(=O)c1ccccc1NC(=O)c1ccccc1OC	.	.	.	.	.	/
O=[N+]([O-])c1cccc(SSc2cccc([N+](=O)[O-])c2)c1	83	.	.	.	.	95
COc1ccc2c(c1)-c1nc(NC(=O)c3cccs3)sc1CC2	.	.	.	.	.	/
Clc1ccc(Cl)c(-c2nn3c(COc4ccccc4)nnc3s2)c1	28	.	.	.	.	.
Cc1ccc2c(c1)N(CCCC(=O)NCc1cccs1)C(=O)CO2	.	/	.	.	.	/
CCCN(CCC)C1CC(=O)N(Cc2ccccc2)C1=O (stereo unspecified)	76	.	.	.	.	24
CN(C)CCCN(C(=O)CCOc1ccccc1)c1nc2c(F)cccc2s1	31	.	.	.	.	.
Clc1ccc(-n2nnc(-c3nccs3)n2)cc1Cl	37.9	.	.	.	.	24.2
COC(=O)c1ccc(-n2c(C)cc(C(=O)CSc3ccc(NC(C)=O)cc3)c2C)cc1	50	.	.	.	.	30
Nc1cccc2nsnc12	.	.	.	.	.	/
CC1=NN(C(=O)c2ccccc2C)C(O)(c2ccc(Cl)cc2)C1 (stereo unspecified)	.	.	.	.	.	/
O=C(c1cnn2c(C(F)(F)F)cc(-c3cccs3)nc12)N1CCCC1	.	.	.	.	.	/
SMILES	PRMT1 FP inh	TCR-CD3 inh	mABHD4 FP	SIAE inh	rCAG RNA binder	PRMT1 confirm
CCC(NS(=O)(=O)c1ccc(C)cc1)C(=O)N1CCN(c2ccccn2)CC1 (stereo unspecified)	.	.	.	.	.	/
O=C(c1cccs1)C1CCN(c2ncnc3sccc23)CC1	.	/	.	.	/	/
S=c1[nH]nc(COc2ccc(Cl)cc2)n1-c1ccc(Cl)cc1	27.5	.	.	.	.	.
O=C1CC(=O)N(Cc2cccs2)C(=O)N1	.	.	.	.	.	/
Cc1cccc(-c2cccc3c4c([nH]c23)[C@@H]2C[C@H](N(C)C(=O)NC3CCCCC3)[C@H]([C@H](C)O)C(=O)N2CC4)c1	.	/	.	.	.	/
CCN=C1SC(CC(=O)NCCc2ccc(OC)cc2)C(=O)N1CC (stereo unspecified)	31	.	.	.	.	.
COc1ccc(NC(=O)C2(C)Cc3c(-c4ccc(N(C)C)cc4)ccnc3O2)cc1 (stereo unspecified)	.	.	.	.	.	/
O=C1c2ccccc2[C@@H]2Cc3csc[n+]3[C@H]12	85	.	.	.	.	83
O=C1C=C(NNC(=O)c2ccncc2)CC(c2ccccc2)C1 (stereo unspecified)	63	.	.	.	.	.
Cc1cccc2sc(=S)[nH]c12	28	.	.	.	.	.
O=c1c2ccccc2sn1-c1ccc(S(=O)(=O)N2CCCCC2)cc1	43	.	.	.	.	63
C[C@H](NC(=O)c1cccc([N+](=O)[O-])c1)C(=O)OCC(=O)c1ccccc1Br	.	.	.	.	.	/

Assay outcomes deposited in PubChem BioAssay by The Scripps Research Institute Molecular Screening Center.
